# Bioassay records as filed in PubChem BioAssay.
# DENV2 CPE rescue = DENV2-induced cell death inhibition; DENV2-infected cells, cytopathic effect rescue, plate reader; CPE inhibition, % at 9.99 µM; 350,000 tested, 1.7% active; AID 651640; in the data active = CPE inhibition above about 20%, passing the limit was not always enough; inconclusive = no clear call, values can overlap the other calls; tested in BHK-21 cells
# SIRT5 block = sirtuin-5 (human) deacylase inhibition; Q9NXA8; Purified SirT5, succinyl-peptide AMC, trypsin-coupled fluorescence; inhibition, % at 15 µM; 330,000 tested, 1.1% active; in the data active = inhibition above about 15%; inconclusive = no clear call, values can overlap the other calls
# Target sequence (Q9NXA8 whole entry, looked up): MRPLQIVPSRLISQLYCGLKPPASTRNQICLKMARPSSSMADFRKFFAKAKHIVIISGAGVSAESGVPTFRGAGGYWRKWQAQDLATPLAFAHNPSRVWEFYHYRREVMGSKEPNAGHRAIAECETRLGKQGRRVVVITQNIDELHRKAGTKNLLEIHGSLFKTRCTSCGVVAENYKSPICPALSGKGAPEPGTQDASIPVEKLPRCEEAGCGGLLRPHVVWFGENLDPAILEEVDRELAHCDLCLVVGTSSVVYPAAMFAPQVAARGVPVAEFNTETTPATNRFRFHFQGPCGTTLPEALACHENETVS
# E-sel inducer = induces E-selectin expression in human endothelial cells; P16581; HUVEC E-selectin immunofluorescence imaging; normalized: neutral wells 0, TNF-alpha wells 100; activation, % at 7.58 µM; 260,000 tested, 0.37% active; AID 686992;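 active = mean E-selectin-positive cell signal at least 10% of the positive control, reached in at least 60% of replicates, without over 20% cell loss; inconclusive = no rule given, readout overlaps actives, possibly toxicity-flagged; inactive = the rest, including those meeting only one limit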
#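 material = human umbilical vein endothelial cells (HUVEC), E-selectin induction | quantity = 3,000 cells/well | medium = EGM-2 growth medium on 0.1% gelatin-coated wells | technique = immunofluorescence imaging | read-out basis = % PE-positive cells | control set = TNF-alpha positive control, DMSO neutral control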
# Numbers stand for hits; – = inactive; ? = inconclusive; · = no result given; ! = not active in a repeat. An excerpt weighted towards active compounds, which were near 2.8% of everything screened.
SMILES,DENV2 CPE rescue,SIRT5 block,E-sel inducer
CO[C@H]1CN(C)C(=O)c2ccc(NC(=O)C3CC3)cc2OC[C@@H](C)N(Cc2ccncc2)C[C@@H]1C,–,–,·
Cc1ccc(NC(=O)c2nc[nH]c2C(=O)N[C@@H](C)C(=O)OC(C)(C)C)cc1,98,·,–
C[C@H](CO)N1C[C@H](C)[C@@H](CN(C)Cc2cccnc2)Oc2cc(Br)ccc2S1(=O)=O,45!,–,–
COCC(=O)N1CC2(C1)[C@H](c1ccc(-c3cccc(C)c3)cc1)[C@H](CO)N2C(=O)C1CC1,49,–,–
Cc1noc(C)c1NC(=O)N(C)C[C@@H]1Oc2ccc(NC(=O)C3CCCCC3)cc2CC(=O)N([C@@H](C)CO)C[C@@H]1C,30.9,–,–
CC(C)(C)OC(=O)[C@H](Cc1ccccc1)NC(=O)c1nc[nH]c1C(=O)NCC(=O)OCc1ccccc1,–,–,·
C[C@H]1CCCCO[C@H](CN(C)C(=O)CCCN(C)C)[C@@H](C)CN([C@@H](C)CO)C(=O)c2cc(NC(=O)Nc3cccc4ccccc34)ccc2O1,–,–,–
Cc1noc(C)c1NC(=O)Nc1ccc2c(c1)CC(=O)N([C@@H](C)CO)C[C@H](C)[C@H](CN(C)C(=O)Nc1cccc3ccccc13)O2,–,–,–
COC(=O)[C@H](Cc1ccccc1)NC(=O)Cn1cnc2c(OCc3ccccc3)ncnc21,–,–,–
O=C(C[C@@H]1CC[C@@H]2[C@H](COC[C@@H](O)CN2S(=O)(=O)c2cccc(Cl)c2)O1)N1CCCCC1,–,–,–
CCCCOC(=O)c1sc2nc(N3CCOCC3)c3c(c2c1N)CC(C)(C)OC3,–,24,–
CCCC#Cc1ccc2c(c1)O[C@@H](CN(C)C(=O)NC(C)C)[C@@H](C)CN([C@H](C)CO)S2(=O)=O,–,–,–
CN1C(=O)c2cc(NC(=O)Cc3cccs3)ccc2OC[C@@H]2O[C@H](CC(=O)NCC3CC3)CC[C@H]21,–,–,–
CC(C)(C(=O)N1CCC1(C)C(=O)NC1Cc2ccccc2C1)c1ccccc1 (centres undefined),–,–,–
O=C(O)c1ccc2nc(-c3ccco3)c(-c3ccco3)nc2c1,–,22,·
C[C@H](CO)N1C[C@H](C)[C@@H](CN(C)Cc2ccccn2)Oc2ncc(Br)cc2C1=O,–,25!,–
COCC(=O)N(C)C[C@H]1Oc2cc(-c3cccnc3)ccc2S(=O)(=O)N([C@H](C)CO)C[C@H]1C,–,–,–
O=C(C[C@@H]1C=C[C@H](NC(=O)c2cccnc2)[C@@H](CO)O1)NCc1ccncn1,–,–,–
COc1ccc(CCN(C)C2CCCN(S(=O)(=O)N(C)C)C2)cc1OC (centres undefined),–,15.2,·
COc1ccc(NC(=O)N(C)C[C@H]2Oc3c(NS(=O)(=O)c4ccccc4)cccc3C(=O)N([C@H](C)CO)C[C@H]2C)cc1,·,·,–
C[C@H]1CN([C@@H](C)CO)C(=O)Cc2cc(NS(=O)(=O)c3cn(C)cn3)ccc2O[C@H]1CN(C)Cc1ccc(C(=O)Nc2ccccc2N)cc1,–,–,–
COc1cccc(NC(=O)N2C[C@@H](O)COC[C@H]3O[C@@H](CC(=O)NCc4ccccc4F)CC[C@@H]32)c1,–,–,–
O=C(O)c1cccc2cccc(-c3c4ccc(=O)c(O)c-4oc4c(O)c(O)ccc34)c12,–,36.7,–
CCC(=O)N1C[C@@H](C)[C@H](OC)CN(C)C(=O)c2ccc(NC(=O)c3cnccn3)cc2OC[C@H]1C,–,–,–
O=C(c1ccc(N2CCCC2)c([N+](=O)[O-])c1)N1CCN(S(=O)(=O)c2ccccc2)CC1,–,32.6,–
SMILES,DENV2 CPE rescue,SIRT5 block,E-sel inducer
O=C(C1CCOCC1)N1CC(=O)N2[C@H](C1)[C@@H](c1ccc(-c3ccccc3F)cc1)[C@@H]2CO,23.0,–,–
OC(CN1CCN(c2cccc(Cl)c2)CC1)c1ccccc1 (centres undefined),–,–,–
C[C@H]1CN([C@@H](C)CO)C(=O)c2cccc(NC(=O)CCCCCC(=O)Nc3ccccc3N)c2O[C@H]1CN(C)CC1CCCCC1,–,–,–
CN1c2ccc(-c3ccccc3)cc2[C@H]2[C@H](CCN2C(=O)c2ccncc2)[C@H]1CO,–,–,–
CO[C@@H]1CN(C)C(=O)c2ccc(NC(C)=O)cc2OC[C@@H](C)N(C(=O)c2ccccn2)C[C@H]1C,–,·,–
C[C@H]1CN([C@@H](C)CO)C(=O)c2cc(NC(=O)NC3CCCCC3)ccc2O[C@H]1CN(C)S(=O)(=O)c1ccc(Cl)cc1,?,–,–
O=C(C[C@@H]1C=C[C@H](NC(=O)CN2CCOCC2)[C@H](CO)O1)NC1CCC1,–,–,–
CN(C)C(=O)[C@@H]1[C@@H](CO)[C@@H]2Cn3c(ccc(-c4cccc(F)c4)c3=O)[C@@H]2N1C(=O)c1ccccn1,·,·,–
